The target of assay [1] is T1, Adenosine receptor A3 (Rattus norvegicus, UniProt P28647).
T1 sequence (P28647 whole entry): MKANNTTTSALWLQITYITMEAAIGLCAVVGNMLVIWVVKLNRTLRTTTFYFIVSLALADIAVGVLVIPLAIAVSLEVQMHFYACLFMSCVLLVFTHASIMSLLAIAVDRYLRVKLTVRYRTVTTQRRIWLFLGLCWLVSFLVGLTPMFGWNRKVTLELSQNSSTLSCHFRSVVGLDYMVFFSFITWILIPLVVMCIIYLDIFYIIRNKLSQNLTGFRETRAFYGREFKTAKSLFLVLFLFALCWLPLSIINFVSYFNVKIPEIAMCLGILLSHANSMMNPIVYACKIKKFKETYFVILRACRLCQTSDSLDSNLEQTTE
Kind of assay: Binding affinity at rat adenosine A3 receptor in CHO cells. The format is cell-based.

Another assay addresses T2, Adenosine receptor A1 (Rattus norvegicus, UniProt P25099).
T2 sequence (P25099 whole entry): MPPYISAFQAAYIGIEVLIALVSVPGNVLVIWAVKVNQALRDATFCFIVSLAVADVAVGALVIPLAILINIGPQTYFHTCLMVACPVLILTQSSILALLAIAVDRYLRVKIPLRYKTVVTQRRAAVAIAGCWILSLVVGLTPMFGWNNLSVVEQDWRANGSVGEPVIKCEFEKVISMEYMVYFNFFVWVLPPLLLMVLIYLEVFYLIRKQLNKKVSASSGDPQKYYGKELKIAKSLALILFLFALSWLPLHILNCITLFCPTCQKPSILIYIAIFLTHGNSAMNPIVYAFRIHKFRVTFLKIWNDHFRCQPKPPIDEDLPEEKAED
Briefly: Binding affinity at rat brain Adenosine A1 receptor. The gist of the method:
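Rat cerebral cortex membranes labelled with [3H]R-PIA. Adenosine deaminase 3 units/mL present during membrane preparation, during a 30 min preincubation at 30 °C and during incubation. Filtration on GF/B filters. At least five competitor concentrations spanning 3 log units. […] Three independent experiments in duplicate.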

The target in assay [2] is T3, Adenosine receptor A3 (Homo sapiens, UniProt P0DMS8).
T3 sequence (P0DMS8 whole entry): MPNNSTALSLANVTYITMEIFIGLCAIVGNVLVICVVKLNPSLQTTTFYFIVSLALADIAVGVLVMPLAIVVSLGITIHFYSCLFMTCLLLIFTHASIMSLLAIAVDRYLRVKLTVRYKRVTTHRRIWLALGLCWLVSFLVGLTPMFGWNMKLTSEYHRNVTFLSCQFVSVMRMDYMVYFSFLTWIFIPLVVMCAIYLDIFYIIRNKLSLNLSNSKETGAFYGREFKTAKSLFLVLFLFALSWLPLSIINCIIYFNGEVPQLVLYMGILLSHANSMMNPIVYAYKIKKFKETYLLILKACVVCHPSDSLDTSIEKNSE
Kind of assay: Binding affinity at wild-type Adenosine A3 receptor expressed in COS-7 cells. The format is cell-based.

Assay [3] has as its target Adenosine receptor A3 (Homo sapiens, UniProt P0DMS8, H272E). Briefly: Binding affinity at Mutant (H272E) human adenosine A3 receptor expressed in COS-7 cells. The format is cell-based.
In assay [4] the target is T1, Adenosine receptor A3. Kind of assay: Binding affinity at rat adenosine A3 receptor in RBL-2H3 cells. The format is cell-based. The gist of the method:
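Rat A3 receptors endogenously expressed in RBL-2H3 cells; displacement of [125I]AB-MECA at 1 nM in 50 mM Tris, 10 mM Mg2+, 1 mM EDTA, pH 8.0. Nonspecific binding defined with 100 μM R-PIA. Filtration on GF/B filters. At least five competitor concentrations. IC50 by nonlinear regression, converted to Ki by Cheng–Prusoff (Kd 1.46 nM). Three independent experiments in duplicate.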

Bounds are passed on as bounds.

Sequence of Adenosine receptor A3 (Homo sapiens, UniProt P0DMS8, H272E) (P0DMS8 whole entry H272E): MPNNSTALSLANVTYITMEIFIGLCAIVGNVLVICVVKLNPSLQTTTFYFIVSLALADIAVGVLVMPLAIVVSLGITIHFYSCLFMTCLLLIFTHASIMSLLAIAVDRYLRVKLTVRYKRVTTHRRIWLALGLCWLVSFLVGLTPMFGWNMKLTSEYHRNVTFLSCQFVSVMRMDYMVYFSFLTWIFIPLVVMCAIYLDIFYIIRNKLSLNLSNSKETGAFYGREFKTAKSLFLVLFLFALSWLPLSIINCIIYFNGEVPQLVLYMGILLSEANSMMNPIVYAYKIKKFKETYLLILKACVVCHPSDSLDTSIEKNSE

For the compound `NCCNC(=O)[C@H]1O[C@@H](n2cnc3c(N)ncnc32)[C@H](O)[C@@H]1O`, the values for the Ki on Adenosine receptor A3 [1] and on Adenosine receptor A1 were 14.7 µM and above 10 µM, respectively.
Regarding `N[C@H]1[C@@H](O)[C@H](n2cnc3c(NCc4cccc(I)c4)ncnc32)O[C@@H]1CO`, the Ki (commonly a dissociation constant, usually derived from enzyme kinetics or from competition with a known ligand) came out at 0.87 µM on Adenosine receptor A3 [2], 8.1 µM on Adenosine receptor A1 and 0.32 µM at Adenosine receptor A3 [3].
Take `N[C@@H]1[C@@H](O)[C@H](n2cnc3c(NC4CCCC4)ncnc32)O[C@@H]1CO`: the Ki was above 10 µM on Adenosine receptor A3 [4], 0.00054 µM at Adenosine receptor A3 [2], above 10 µM on Adenosine receptor A1 and 0.00019 µM at Adenosine receptor A3 [3].
In the case of `Nc1ncnc2c1ncn2[C@@H]1O[C@H](CO)[C@@H](O)[C@H]1N`, the Ki was above 10 µM at Adenosine receptor A3 [4], 1000 µM at Adenosine receptor A3 [2], above 10 µM at Adenosine receptor A1 and 0.301 µM at Adenosine receptor A3 [3].
Take `Nc1nc(Cl)nc2c1ncn2[C@@H]1O[C@H](CO)[C@@H](O)[C@H]1O`: the inhibitory constant (Ki) amounted to 0.65 µM at Adenosine receptor A3 [2] and 11.6 µM on Adenosine receptor A3 [3].
Turning to `NC[C@H]1O[C@@H](n2cnc3c(N)ncnc32)[C@H](O)[C@@H]1O`, the Ki was above 10 µM on Adenosine receptor A3 [4], 1000 µM at Adenosine receptor A3 [2], above 10 µM at Adenosine receptor A1 and 0.425 µM on Adenosine receptor A3 [3].
Take `Nc1ncnc2c1ncn2[C@@H]1O[C@H](CO)[C@@H](N)[C@H]1O`: the Ki at Adenosine receptor A3 [4] was 84 µM; on Adenosine receptor A3 [2], 0.442 µM; at Adenosine receptor A1 it was above 10 µM; at Adenosine receptor A3 [3] it was 0.075 µM.
Regarding `N=C(N)N[C@H]1[C@@H](O)[C@H](n2cnc3c(N)ncnc32)O[C@@H]1CO`, the Ki on Adenosine receptor A3 [2] is 0.13 µM; at Adenosine receptor A1, above 10 µM; at Adenosine receptor A3 [3], 0.0333 µM.
In the case of `CNC(=O)[C@@H]1C[C@H](N)[C@H](n2cnc3c(NCc4cccc(I)c4)nc(Cl)nc32)O1`, the Ki on Adenosine receptor A3 [1] was 3.4 µM; on Adenosine receptor A3 [2], 0.0046 µM; on Adenosine receptor A1, 6.69 µM; at Adenosine receptor A3 [3] it was 0.0023 µM.
Regarding `Nc1nc2ccc(Cl)cc2c2nc(-c3ccco3)nn12` [CGS-15943], the Ki at Adenosine receptor A3 [2] was 0.253 µM; on Adenosine receptor A3 [3], 3.26 µM.

The values are drawn from ChEMBL document CHEMBL1134644 (J Med Chem, 2001).
